Bioassay records as filed in PubChem.
CAL PDZ FP-1 = CAL PDZ peptide-binding inhibitors, primary screen, biochemical, fluorescence polarization, Cer-tagged CAL PDZ, HTS. purified CAL PDZ, TMR-peptide fluorescence polarization, 1 h. AID 504414, 2011. hit rate 0.02% among 330,000. Golgi-associated PDZ and coiled-coil motif-containing protein (Homo sapiens), Q9HD26. inhibition, % at 20 µM;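 active means highest replicate inhibition of at least 40%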;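 further: plate controls were DMSO neutral control wells for no effect and unlabeled competitor peptide control wells for full effect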
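System: purified tagged CAL PDZ domain construct (CerCALP). Schedule: 1 h incubation at room temperature before polarization reading. Medium: 25 mM sodium phosphate pH 7.4, 150 mM NaCl, TCEP, IgG, Thesit. Read-out: percent inhibition from loss of millipolarization. Measured by: FP readout, S and P plane fluorescence. Probe or stimulus: fluorescent TMR peptide probe.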
CAL PDZ FP-2 = untagged CAL PDZ binding inhibitors, primary screen, biochemical, fluorescence polarization, HTS; Golgi-associated PDZ and coiled-coil motif-containing protein (Homo sapiens), Q9HD26; hit rate 0.92% among 300,000; AID 602252, 2012; inhibition, % at 24.9 µM; purified CAL PDZ, TMR-peptide fluorescence polarization, 1 h;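 active means mean inhibition of at least 30% with at least half of replicates also reaching 30%; inconclusive means no clear call, values can overlap the other calls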;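 further: 0% = DMSO neutral control and 100% = excess unlabeled competitor peptide PRC23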
ATG4B inh = ATG4B protease inhibitors, primary screen, biochemical, fluorescence, uHTS | Cysteine protease ATG4B (Homo sapiens), Q9Y4P1 | ATG4B cleavage of LC3-PLA2, NBD-HPC fluorescence, 1 h | inhibition, % at 8.33 µM | hit rate 0.51% among 340,000 | AID 504462, 2011; in the data active means inhibition above about 40%
Target sequence (Q9Y4P1 whole entry, looked up): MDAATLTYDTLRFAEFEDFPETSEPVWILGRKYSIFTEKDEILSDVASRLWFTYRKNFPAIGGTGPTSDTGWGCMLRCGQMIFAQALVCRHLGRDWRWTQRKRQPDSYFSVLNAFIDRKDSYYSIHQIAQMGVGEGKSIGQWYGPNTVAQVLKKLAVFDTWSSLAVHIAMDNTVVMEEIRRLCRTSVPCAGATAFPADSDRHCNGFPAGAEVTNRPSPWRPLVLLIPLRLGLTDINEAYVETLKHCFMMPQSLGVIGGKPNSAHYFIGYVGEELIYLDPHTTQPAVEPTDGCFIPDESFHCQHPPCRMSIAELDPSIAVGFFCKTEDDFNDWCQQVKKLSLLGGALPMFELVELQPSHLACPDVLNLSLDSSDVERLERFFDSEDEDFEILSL
SR-BI HDL uptake = inhibitors of SR-BI mediated HDL lipid uptake, primary screen, ldlA[mSR-BI] cells, fluorescence, single point. inhibition, % at 12.5 µM. Scavenger receptor class B member 1 (Mus musculus), Q61009. hit rate 0.96% among 320,000. AID 488896, 2010. ldlA[mSR-BI] CHO cells, DiI-HDL uptake fluorescence, 3 h;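 active means mean replicate inhibition of at least 70% and a set share of replicates each scoring 70 or more; inconclusive means meets just one of the two criteria; inactive means fails both criteria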;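 further: 0% = median of neutral control wells and 100% = median of positive control wells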
SR-BI uptake up = activators of SR-BI mediated DiI-HDL uptake, primary screen, ldlA[mSR-BI] CHO cells, DiI fluorescence; 3 h; 100 = double the neutral-control signal; activation, % at 12.5 µM; hit rate 0.096% among 320,000; AID 504775, 2011;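 active means mean replicate activation of at least 60% and every replicate at or above 60%; inconclusive means mean or all-replicate condition met, but not both; inactive means mean below 60% and not all replicates reaching 60%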;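 further: 0% = median plate neutral-control signal and 100% = twice that signal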
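Test system: SR-BI-overexpressing, LDLR-lacking CHO cells; Medium: Ham's F12 with 0.5% BSA, HEPES 25 mM, pH 7.4; Schedule: 3 h, 37 °C; Technique: bottom-read fluorescence, 550/595 nm.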
* = called active by the depositor; ? = inconclusive; / = no result shown; + = active, no number. A selection: hits, their analogues and other compounds. The true share with any hit is near 2.3%.

SMILES | CAL PDZ FP-1 | CAL PDZ FP-2 | ATG4B inh | SR-BI HDL uptake | SR-BI uptake up
Fc1ccccc1CSc1nnc(-c2ccccc2)o1 | -1.2 | -0.2 | 29.1 | -28.1 | 28.2
Cc1c(Cl)sn(-c2ccc(Cl)cc2)c1=O | 0.2 | 2.3 | 0.2 | 72.2* | -72.2
CCC(=O)Oc1cccc(C(=O)Nc2cccc(NC(=O)c3ccco3)c2)c1 | -2.9 | 44.4* | 10.1 | 35.2 | -35.2
Cc1ccc(CC(=O)Nc2ccc(C(=O)N3CCOCC3)cc2)cc1 | -1.3 | -0.9 | -2.1 | -5.2 | 5.2
COc1cc(NC(=O)c2cccc(C)c2)ccc1NC(=O)c1cc2ccccc2o1 | -0.9 | -2.0 | 1.8 | 84.7* | -84.7
CC(=O)N1CCN(c2ccc(NC(=O)c3ccccc3Cl)cc2)CC1 | 0.3 | -0.7 | 2.7 | 15.4 | -15.4
CC1CCN(c2ccccc2NC(=O)c2ccc(C#N)cc2F)CC1 | -1.0 | 4.3 | -6.3 | 76.6* | -76.6
O=C1C2C3c4ccccc4C(c4ccccc43)C2C(=O)N1Cc1ccco1 (stereo not given) | 0.2 | -5.6 | -1.9 | -19.8 | 19.8
O=C(N/N=C/c1ccco1)c1cc(-c2ccccc2)nc2ccccc12 | -1.9 | / | 1.0 | 55.5 | -55.4
Cc1ccc(NC(=S)N/N=C/c2c(C)[nH]c3ccccc23)cc1 | 0.0 | 1.6 | -2.9 | 102.1* | -102.1
CN1CCN(NC(=S)Nc2ccc(OC(F)F)cc2)CC1 | -1.7 | 1.6 | 3.9 | -5.7 | 5.7
O=C(NCCc1ccc(Cl)cc1)c1ccc2nc[nH]c2c1 | -0.7 | 4.4 | -4.3 | -4.3 | 4.3
COc1ccc(S(=O)(=O)Nc2nccs2)cc1OC | -6.6 | 53.3* | -34.2 | -7.0 | 7.0
Fc1ccc(CN2CCN(C(=S)NCCc3ccccc3)CC2)c(Cl)c1 | -0.2 | 34.5* | 7.1 | 24.7 | -24.7
C=CCn1c(NCCOC)nc2c1c(=O)n(C)c(=O)n2C | 0.5 | 43.8* | -5.8 | -0.1 | 0.1
COc1ccc2cc(S(=O)(=O)N3CCCC3)ccc2c1 | -1.4 | 81.2* | -9.8 | -5.5 | 5.5
Cc1cccc(N=Nc2c(N)n[nH]c2-c2ccc(Cl)cc2)c1 | 0.0 | -8.0 | 3.1 | 71.2* | -71.2
CCCc1cc(=O)[nH]c(SCC(=O)Nc2ccc([N+](=O)[O-])cc2C#N)n1 | 1.0 | -3.4 | -9.0 | / | /
COc1cccc(C(=O)NC(=S)Nc2ccccc2N2CCCC2)c1 | -2.9 | -2.8 | 10.0 | 85.0* | -85.0
O=C(COc1ccc2c(c1)OCO2)Nc1nccs1 | -0.1 | 53.4* | 6.8 | 0.9 | -0.9
CC1CC(=Cc2ccc(N)cc2)C(=O)O1 (stereo not given) | 0.4 | -3.1 | -3.4 | -5.2 | 5.2
N#CCCN(Cc1ccccc1)C(=O)c1cccs1 | 0.7 | + | -2.4 | 4.7 | -4.7
Cn1cc([N+](=O)[O-])c(C(=O)NCc2ccccc2)n1 | -0.4 | 30.2* | 5.1 | -21.5 | 21.5
CCN(C(=O)CN1C(=O)S/C(=C\c2ccccc2OC)C1=O)C1CCS(=O)(=O)C1 (stereo not given) | -4.0 | -2.3 | -11.2 | 5.1 | -5.1
COc1ccc2cc(S(=O)(=O)N3CCN(C)CC3)ccc2c1 | -2.2 | 6.6 | -4.6 | -21.5 | 21.5
SMILES | CAL PDZ FP-1 | CAL PDZ FP-2 | ATG4B inh | SR-BI HDL uptake | SR-BI uptake up
CCOc1ccccc1Nc1nnc(SCC(=O)N(C)C2CCS(=O)(=O)C2)s1 (stereo not given) | 0.3 | / | -4.2 | 75.2* | -75.2
Cc1cc([N+](=O)[O-])ccc1NC(=O)Nc1ccccc1F | -2.1 | -4.2 | 2.5 | 93.8* | -93.8
CC(C)(C)OC(=O)N1CCCC(C(=O)Nc2ccc(C(=O)NC3CC3)cc2)C1 (stereo not given) | -0.7 | -3.8 | -4.8 | -15.4 | 15.4
CN1C(C)(C)CC(=NOC(=O)c2ccccc2)CC1(C)C | -0.4 | 61.7* | -8.7 | -5.7 | 5.7
O=C(NCc1ccccn1)c1ccccc1OCc1ccc(F)cc1 | -3.1 | -2.6 | 13.3 | 10.5 | -10.5
COc1cc(C(=O)Oc2ccccc2/C=N/NC(=O)c2ccc(Cl)cc2)cc(OC)c1OC | -0.7 | -0.5 | -6.0 | 117.2* | -117.2
CN(C)C(=O)C(=O)c1cccn1-c1cccc(Cl)c1C#N | -2.5 | -2.2 | 9.7 | -0.2 | 0.2
O=C(Nc1ccc(F)cc1)N1CCN(C/C=C/c2ccccc2)CC1 | -2.7 | -0.3 | -6.8 | 7.2 | -7.2
O=C(N/N=C/c1ccc([N+](=O)[O-])cc1)c1ccc(COc2ccccc2-c2ccccc2)cc1 | -2.3 | -0.9 | -4.3 | 99.3* | -99.3
CCOc1cc(/C=C/c2ccc3cccc([N+](=O)[O-])c3n2)ccc1O | -0.7 | -7.5 | -10.9 | 80.8* | -80.8
CCN(CC)c1ccc(/C=N/N2CCN(c3ccccc3OC)CC2)cc1 | -1.7 | -3.6 | 5.7 | 81.0* | -81.0
Cc1c(C(=O)N2CCCCC2)c(S(=O)(=O)NCc2ccc(Cl)cc2)c(C)n1C | -0.4 | 77.1* | -2.2 | -3.6 | 3.6
CCCCC(=O)Nc1nc(C)c(-c2csc(Nc3cc(Cl)ccc3OC)n2)s1 | -3.0 | 3.6 | -5.1 | 88.3* | -88.3
CC(NS(=O)(=O)c1ccc(Br)cc1)C(=O)NCc1ccc2c(c1)OCO2 (stereo not given) | -0.2 | 0.0 | -5.0 | -16.5 | 16.5
O=S(=O)(CCc1ccccc1)CS(=O)(=O)CCc1ccccc1 | -0.9 | -3.9 | 6.1 | -3.3 | 3.3
O=C(O)COc1ccc(Br)cc1C(c1c(C(=O)O)[nH]c2ccccc12)c1c(C(=O)O)[nH]c2ccccc12 | 1.5 | 1.2 | 23.8 | 0.7 | -0.7
COCCCNC(=S)Nc1cc2oc3ccccc3c2cc1OC | 1.0 | 1.8 | -0.2 | 88.1* | -88.1
Cc1c(Cl)cccc1NC(=S)N(Cc1cccnc1)Cc1ccccc1Cl | -0.4 | 3.3 | 1.5 | 11.2 | -11.2
COc1ccc(NC(=O)Cn2nc(C)c3ccccc3c2=O)cc1 | 33.0 | 37.1* | -0.1 | -15.0 | 15.0
CCC(C)NS(=O)(=O)c1ccc(NC(=O)CNCc2cccs2)cc1 (stereo not given) | 0.7 | 5.7 | -2.4 | 23.8 | -23.8
COc1ccc(NC(=O)CSc2nnc(N)n2CC(=O)Nc2ccc(OC)cc2)cc1 | -0.5 | 52.4* | -3.9 | -17.4 | 17.4
CCN=C1S/C(=C\c2ccc(OCC)c(OC)c2)C(=O)N1CC | -2.8 | -2.6 | 6.4 | 65.4 | -65.4
NC(N)=NCCCS(=O)(=O)Nc1ccc(Nc2c3ccccc3nc3cc([N+](=O)[O-])ccc23)cc1 | 0.5 | -4.4 | 6.5 | -2.4 | 2.4
CC(Oc1ccc2ccccc2c1)C(=O)NNC(=O)Nc1ccccc1 (stereo not given) | -2.7 | -1.9 | 5.1 | -16.3 | 16.3
Cc1cc(N/N=C/c2ccc(O)c(C)c2O)nc(-c2ccccc2O)n1 | -4.6 | -2.5 | 28.8 | 104.3* | -104.3
